Columns and labels:
[1] = tested on: HepG2 cells; test: Time-lapse microscopy of HepG2 proliferation; format: cell-based; conditions: 50 nmol/L mithramycin, 50 nmol/L EC-8042 or 7.5 nmol/L EC-8105
[2] = tested on: Ewing sarcoma cells; test: Cell proliferation / cell viability IC50 at 48 h; format: cell-based; conditions: read-out: cell viability IC50; 48 h of treatment
Outline: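 Ewing sarcoma cells (TC32/TC71), STR-authenticated, grown in RPMI 1640 with 10% FBS, 2mM L-Gln and penicillin/streptomycin. Cells exposed to test compound for 48 h and cell number recorded across a dose range. IC50 from non-linear regression over at least 3 independent experiments.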

[3] = tested on: CD-1 mice; test: Maximum tolerated dose in healthy CD-1 mice; conditions: mouse, in vivo
[4] = tested on: γH2AX phosphorylation; test: DNA damage by phosphorylation of γH2AX; format: cell-based; conditions: 50 nmol/L mithramycin, 50 nmol/L EC-8042 or 7.5 nmol/L EC-8105
[5] = tested on: EWS-FLI1 target genes (NR0B1); test: Quantitative RT-PCR of NR0B1 and EWS-FLI1 target gene expression in TC32 cells; format: cell-based; conditions: for concentration showing equivalent suppression of EWS-FLI1 targets NR0B1, EZH2, and ID2: qPCR, 12 h
[6] = tested on: rat; test: Rat toxicity: liver enzymes, liver synthetic function, hematopoiesis; conditions: in vivo, 8 mg/kg
[7] = Serum drug levels in mice; conditions: mouse, in vivo
[8] = tested on: TC71 xenograft; test: TC71 Ewing sarcoma xenograft in nude mice; format: in vivo
[9] = tested on: NR0B1 expression (EWS-FLI1 activity); test: Immunofluorescence for NR0B1 in xenograft tumor tissue; format: in vivo, mouse; conditions: TC71 xenograft, day 3 of treatment, IP
[10] = tested on: EWS-FLI1 target genes EZH2, NR0B1, and ID2; test: Immunoblot of EWS-FLI1 downstream targets; format: cell-based; conditions: TC32 cells, 50 nmol/L, 18 h
[11] = tested on: TC71 xenograft; conditions: TC32 and TC71 xenografts, 1 mg/kg IP M/W/F; cited from earlier work

Row | Compound | proliferation of HepG2 cells [1] | IC50 [2] | Intraperitoneal MTD ([3]; ip) | Intravenous MTD ([3]; iv) | DNA damage as measured by phosphorylation of γH2AX [4] | effect on panel of EWS-FLI1 target genes ([5]; Fig. 3B, legend: 15 nM for 18 h or 3 h) | concentration showing equivalent suppression of EWS-FLI1 targets NR0B1, EZH2, and ID2 [5] | other toxicities (myelosuppression, compromise of liver synthetic function) [6] | serum levels of drug [7] | tumor regression ([8]; 24 mg/kg IP (12% of the IP MTD)) | tumor growth rate less per day than the control ([8]; 24 mg/kg IP M/W/F, while being treated) | mean tumor size on day 11 of treatment ([8]; 24 mg/kg IP, control 3177 mm^3) | tumor growth less per day than the control ([8]; 24 mg/kg IV Q3D, while on treatment) | survival of treated cohort ([8]; 24 mg/kg IV, P <0.0001) | EWS-FLI1 activity in tumor tissue by NR0B1 immunofluorescent staining [9] | suppression of EWS-FLI1 targets EZH2, NR0B1, and ID2 at the protein level [10] | fold change in NR0B1 expression ([5]; TC32 cells, 50 nmol/L, 12 hr, qPCR vs GAPDH) | xenograft tumor growth [11]
1 | CO[C@@H]([C@@H]1Cc2cc3cc(O[C@H]4CC(O[C@H]5CC(O)[C@H](O)C(C)O5)[C@H](O)C(C)O4)c(C)c(O)c3c(O)c2C(=O)[C@H]1O[C@H]1CC(O[C@H]2CC(O[C@H]3CC(O)[C@H](O)C(C)O3)[C@@H](O)C(C)O2)[C@H](O)C(C)O1)[C@@H](O)C(C)=O (stereo partly drawn) [EC-8042] | neither EC-8105 or EC-8042 had any effect | 37.8 nM | 200 mg/kg | 64 mg/kg | no DNA damaging effects | All the EWS-FLI1 induced targets were suppressed and all the repressed targets were induced to a comparable extent as mithramycin | 50 nmol/L | no evidence of other toxicities | 4.295 µM | every tumor in every mouse showed some level of regression | 268.2 mm^3 | 422.5 mm^3 | 151 mm^3 | extended the survival | clear suppression of EWS-FLI1 activity | suppressed | – | –
2 | mithramycin [reference compound] | – | 15.5 nM | – | – | – | – | 50 nmol/L | – | – | – | – | – | – | – | – | suppressed | 0.48 | markedly suppresses and even regresses tumor growth
